From ChEMBL document CHEMBL1153841, “The antifungal polyketide ambruticin targets the HOG pathway” (2007)
≈ marks a conversion by molar mass, not a printed value. Calls of active or inactive are those of the source. The calls are words filed in the database; no cut-off is given here.

How the values were obtained:
Saccharomyces cerevisiae [1] = test: Elevation of Hog1 phosphorylation Saccharomyces cerevisiae ATCC 201388 carrying deltahog1 gene at 25 ppm after 4 hrs in SD/-Ura medium by Western blot analysis; assay type: functional, organism-based
Method in brief: (§1)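 Overnight cultures in SD/−Ura resuspended in fresh SD/−Ura and grown 4 h, then exposed 10 min to compound (25 ppm), 0.5 M NaCl, or left untreated. Soluble protein from cell extracts Western blotted with anti-p38 antibody against doubly phosphorylated T180/Y182 (phospho-Hog1) and anti-C-terminal Hog1 antibody (total Hog1). Detection by HRP-conjugated secondary antibody with ECL Plus.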

Saccharomyces cerevisiae [2] = test: Elevation of Hog1 phosphorylation Saccharomyces cerevisiae ATCC 201388 carrying pYES2 at 25 ppm after 4 hrs in SD/-Ura medium by Western blot analysis; assay type: functional, organism-based; method in brief: as §1
Saccharomyces cerevisiae [3] = test: Elevation of Hog1 phosphorylation Saccharomyces cerevisiae ATCC 201388 carrying pYES2-HIK1 at 25 ppm after 4 hrs in SD/-Ura medium by Western blot analysis; assay type: functional, organism-based; method in brief: as §1
Saccharomyces cerevisiae [4] = test: Antifungal activity against Saccharomyces cerevisiae ATCC 201388 carrying pYES2-HIK1 in SD/-Ura medium after 48 hrs by CLSI susceptibility test; assay type: functional; conditions: ATCC 201388, 48 h
Method in brief: (§2)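 Broth MIC following CLSI M27, except that inoculum prep and test medium used SD/−Ura in place of RPMI. Read at 48 h. MIC-0 is the concentration giving 90% growth reduction versus the untreated control.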

Saccharomyces cerevisiae [5] = test: Antifungal activity against Saccharomyces cerevisiae ATCC 201388 carrying pYES2-hik1-H736V in SD/-Ura medium after 48 hrs by CLSI susceptibility test; assay type: functional; conditions: ATCC 201388, 48 h; method in brief: as §2
Saccharomyces cerevisiae [6] = test: Antifungal activity against Saccharomyces cerevisiae ATCC 201388 carrying pYES2-hik1-D1153E in SD/-Ura medium after 48 hrs by CLSI susceptibility test; assay type: functional; conditions: ATCC 201388, 48 h; method in brief: as §2
Saccharomyces cerevisiae [7] = test: Antifungal activity against Saccharomyces cerevisiae ATCC 201388 carrying pYES2-hik1-D1153E in SG/-Ura medium after 48 hrs by CLSI susceptibility test; assay type: functional; conditions: ATCC 201388, 48 h
Method in brief: (§3)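 CLSI M27 broth MIC, modified so that SG/−Ura served as both inoculum-preparation and test medium in place of RPMI. Uracil is omitted to select for plasmid maintenance. Read after 48 h of incubation. MIC-0 is the concentration causing 90% reduction in growth relative to the untreated control.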

Saccharomyces cerevisiae [8] = test: Antifungal activity against Saccharomyces cerevisiae ATCC 201388 carrying pYES2-hik1-H736V in SG/-Ura medium after 48 hrs by CLSI susceptibility test; assay type: functional; conditions: ATCC 201388, 48 h; method in brief: as §3
Saccharomyces cerevisiae [9] = test: Antifungal activity against Saccharomyces cerevisiae ATCC 201388 carrying pYES2-HIK1 in SG/-Ura medium after 48 hrs by CLSI susceptibility test; assay type: functional; conditions: ATCC 201388, 48 h; method in brief: as §3
Saccharomyces cerevisiae [10] = test: Antifungal activity against Saccharomyces cerevisiae ATCC 201388 carrying pYES2 in SD/-Ura medium after 48 hrs by CLSI susceptibility test; assay type: functional; conditions: ATCC 201388, 48 h; method in brief: as §2
Saccharomyces cerevisiae [11] = test: Antifungal activity against Saccharomyces cerevisiae ATCC 201388 carrying pYES2 in SG/-Ura medium after 48 hrs by CLSI susceptibility test; assay type: functional; conditions: ATCC 201388, 48 h; method in brief: as §3

Compound: CC[C@H]1O[C@@H](/C(C)=C/[C@H](C)/C=C/[C@H]2[C@@H](C)[C@@H]2/C=C/[C@@H]2O[C@H](CC(=O)O)C[C@H](O)[C@H]2O)CC=C1C
- Activity (Saccharomyces cerevisiae [1]): inactive
- Activity (Saccharomyces cerevisiae [2]): inactive
- Activity (Saccharomyces cerevisiae [3]): Active

Compound: CC[C@H]1O[C@@H](/C(C)=C/[C@H](C)/C=C/[C@H]2[C@@H](C)[C@@H]2/C=C/[C@@H]2O[C@H](CC(=O)O)C[C@H](N(C)C)[C@H]2O)CC=C1C [AMBRUTICIN VS3]
- MIC90 (Saccharomyces cerevisiae [4]): > 32 µg/mL
- MIC90 (Saccharomyces cerevisiae [5]): > 32 µg/mL
- MIC90 (Saccharomyces cerevisiae [6]): > 32 µg/mL
- MIC90 (Saccharomyces cerevisiae [7]): > 32 µg/mL
- MIC90 (Saccharomyces cerevisiae [8]): > 32 µg/mL
- MIC90 (Saccharomyces cerevisiae [9]): 0.5 µg/mL (≈ 0.997 µM)
- MIC90 (Saccharomyces cerevisiae [10]): > 32 µg/mL
- MIC90 (Saccharomyces cerevisiae [11]): > 32 µg/mL

Compound: N#Cc1c[nH]cc1-c1cccc2c1OC(F)(F)O2 [FLUDIOXONIL]
- MIC90 (Saccharomyces cerevisiae [4]): > 32 µg/mL
- MIC90 (Saccharomyces cerevisiae [5]): > 32 µg/mL
- MIC90 (Saccharomyces cerevisiae [6]): > 32 µg/mL
- MIC90 (Saccharomyces cerevisiae [7]): > 32 µg/mL
- MIC90 (Saccharomyces cerevisiae [8]): > 32 µg/mL
- MIC90 (Saccharomyces cerevisiae [9]): 2 µg/mL (≈ 8.06 µM)
- MIC90 (Saccharomyces cerevisiae [10]): > 32 µg/mL
- MIC90 (Saccharomyces cerevisiae [11]): > 32 µg/mL

Compound: C=CC1(C)OC(=O)N(c2cc(Cl)cc(Cl)c2)C1=O (configuration not stated) [VINCLOZOLIN]
- MIC90 (Saccharomyces cerevisiae [4]): > 32 µg/mL
- MIC90 (Saccharomyces cerevisiae [5]): > 32 µg/mL
- MIC90 (Saccharomyces cerevisiae [6]): > 32 µg/mL
- MIC90 (Saccharomyces cerevisiae [7]): > 32 µg/mL
- MIC90 (Saccharomyces cerevisiae [8]): > 32 µg/mL
- MIC90 (Saccharomyces cerevisiae [9]): 16 µg/mL (≈ 55.9 µM)
- MIC90 (Saccharomyces cerevisiae [10]): > 32 µg/mL
- MIC90 (Saccharomyces cerevisiae [11]): > 32 µg/mL
